Data set [1] is described as follows: (§1) Antiproliferative activity against human MCF7:5C cells assessed as reduction in cell viability incubated for 7 days by Hoechst 33258 dye based assay relative to control. The settings on record: 168 h. Format: functional. The essentials:
(§2)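 Cells were seeded at 5000 per well; MCF7:WS8 had been estrogen-stripped for 2 days first. Compounds were serially diluted in DMSO, with 0.01% DMSO as vehicle. The medium was removed on day 5 (MCF7:WS8) or day 7 (MCF7:5C), and cells were lysed by freezing at −80 °C overnight. DNA was measured by Hoechst 33258 fluorescence. Maximum efficacy was normalized to vehicle (0%) and no cells (100%); at least three biological replicates.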

The nature of data set [2]: Antiproliferative activity against human MCF7:WS8 cells assessed as reduction in cell viability incubated for 5 days by Hoechst 33258 dye based assay. Format: functional. Particulars: MCF7:WS8, 120 h. A digest of the protocol: as §2
The nature of data set [3]: Antiproliferative activity against human MCF7:WS8 cells assessed as reduction in cell viability incubated for 5 days by Hoechst 33258 dye based assay relative to control. Format: functional. The settings on record: MCF7:WS8, 120 h. The essentials:
as §2

Data set [4] is described as follows: Plasma concentration in C57BL/6 mouse at 5 mg, sc measured after 0.5 hrs by LC/MS-MS analysis. Format: ADME, organism-based. The essentials:
(§3)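 PK screen in female C57BL/6 mice (N = 3 per time point) given 5 mg s.c. single dose; mice perfused, plasma and brain collected postmortem at 0.5 and 2 h; analyte quantified by LC-MS/MS in MRM mode against standard curves prepared in the matching matrix with a common internal standard; mean and s.d. reported.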

A short description of data set [5]: Plasma concentration in C57BL/6 mouse at 5 mg, sc measured after 2 hrs by LC/MS-MS analysis. Format: ADME, organism-based. The essentials:
as §3

The nature of data set [6]: Drug concentration in C57BL/6 mouse brain at 5 mg, sc measured after 0.5 hrs by LC/MS-MS analysis. Format: ADME, organism-based. The settings on record: read-out: Drug uptake. A digest of the protocol:
as §3

Data set [7] is described as follows: Drug concentration in C57BL/6 mouse brain at 5 mg, sc measured after 2 hrs by LC/MS-MS analysis. Format: ADME, organism-based. The settings on record: read-out: Drug uptake. The essentials: as §3
Data set [8] relates to Rattus norvegicus. The experiment in a line: Induction of uterotrophic activity in Sprague-Dawley rat assessed as increase in uterine weight at 2 mg/kg, sc administered for 3 days and measured after 24 hrs of last dosing by hematoxylin eosin staining based imaging analysis. Format: functional, organism-based. A digest of the protocol:
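Female Sprague Dawley rats, 12 days old, were housed with foster dams (6 per dam) and acclimated for one week. From day 19 they received 3 daily doses of 2 mg/kg s.c. in peanut oil. Animals were killed 24 h after the last dose, and uteri were excised, trimmed of fat and mesentery, and weighed. Half of each uterus was fixed in 4% paraformaldehyde, paraffin embedded and stained with H&E.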

In data set [9] the test system is MCF7:TAM1. The data set is described as follows: Antitumor activity against human MCF7:TAM1 cells xenografted in athymic nude mouse assessed as tumor regression at 5 mg, sc measured after 4 weeks. Format: functional, organism-based. The essentials: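 Ovariectomized athymic female nude mice, 4–6 weeks old, carrying MCF7:TAM1 tumours established in the mammary fat pad, with E2 supplied from 1.0 cm silastic capsules implanted s.c. Dosing was 5 mg/week s.c. in sesame oil. Tumour cross-sectional area was measured weekly with calipers as (length/2)×(width/2)×π, and mean area was plotted against time in weeks.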

For data set [10], the species on record is Homo sapiens. The experiment in a line: Cytotoxicity against human MCF7:WS8 3D spheroid cells assessed as reduction in tumor spheroid size at 10 nM incubated for 14 days.
Data set [11] has as its system T47D. The experiment in a line: Cytotoxicity against human T47D 3D spheroid cells assessed as reduction in tumor cell viability at 10 nM incubated for 14 days by celltiter-glo 3D cell viability assay. In general terms: ATP-based viability assays read luminescence as a measure of living cells.
The species named for data set [12] is Homo sapiens. The experiment in a line: Cytotoxicity against human MCF7:WS8 3D spheroid cells assessed as reduction in tumor cell viability at 10 nM incubated for 14 days by celltiter-glo 3D cell viability assay.
Data set [13] concerns MCF7:TAM1. The experiment in a line: Cytotoxicity against human MCF7:TAM1 3D spheroid cells assessed as reduction in tumor cell viability at 10 nM incubated for 14 days by celltiter-glo 3D cell viability assay.
Data set [14] concerns T47D. The data set is described as follows: Cytotoxicity against human T47D 3D spheroid cells harboring Y537S mutant assessed as reduction in tumor cell viability at 10 nM incubated for 14 days by celltiter-glo 3D cell viability assay.
Data set [15] concerns T47D. The data set is described as follows: Cytotoxicity against human T47D 3D spheroid cells harboring D538G mutant assessed as reduction in tumor cell viability at 10 nM incubated for 14 days by celltiter-glo 3D cell viability assay.
The species named for data set [16] is Homo sapiens. The description is as §1. Format: functional. A digest of the protocol: as §2
The target of data set [17] is T1, Estrogen receptor (Homo sapiens) (UniProt P03372).
T1 sequence (whole entry): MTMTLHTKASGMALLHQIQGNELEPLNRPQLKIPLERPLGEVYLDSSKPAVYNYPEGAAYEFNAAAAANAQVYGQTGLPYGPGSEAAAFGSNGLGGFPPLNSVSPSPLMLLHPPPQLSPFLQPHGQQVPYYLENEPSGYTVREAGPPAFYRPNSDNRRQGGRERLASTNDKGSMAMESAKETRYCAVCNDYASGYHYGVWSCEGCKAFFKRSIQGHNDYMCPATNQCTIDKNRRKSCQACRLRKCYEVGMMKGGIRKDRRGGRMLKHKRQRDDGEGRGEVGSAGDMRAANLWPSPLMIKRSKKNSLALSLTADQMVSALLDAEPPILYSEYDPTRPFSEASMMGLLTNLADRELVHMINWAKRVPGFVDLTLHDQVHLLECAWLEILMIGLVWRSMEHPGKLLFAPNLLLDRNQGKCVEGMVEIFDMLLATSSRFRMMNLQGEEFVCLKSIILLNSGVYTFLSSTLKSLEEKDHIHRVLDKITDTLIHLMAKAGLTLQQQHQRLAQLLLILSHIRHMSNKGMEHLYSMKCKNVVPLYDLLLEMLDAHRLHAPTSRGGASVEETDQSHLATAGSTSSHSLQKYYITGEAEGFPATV
The experiment in a line: Induction of degradation of ERalpha in human MCF7:WS8 cells at 100 nM in presence of MG-132 incubated for 24 hrs by Western blot analysis. Format: cell-based.

For data set [18], the system named is Mus musculus. The data set is described as follows: In vivo degradation of ERalpha in C57BL/6 mouse at 50 mg/kg, po measured after 7 hrs by Western blot analysis. Format: functional, organism-based. The essentials: (§4)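 Female C57BL/6J mice aged 9–12 weeks were dosed at 50 mg/kg p.o. in PEG 400/10% HPCD (1:9 v/v). Regimens were a single dose with sacrifice at 5 h, or 3 daily doses with sacrifice 5 h (n = 5) or 7 h (n = 6) after the last dose. Ovaries and uterus were homogenized, 20 μg protein was run by SDS-PAGE, and the blot was probed for ERα and normalized to β-actin.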
On the technique in general: In western blotting, separated proteins are transferred to a membrane and probed.

The subject of data set [19] is Mus musculus. The experiment in a line: In vivo degradation of ERalpha in C57BL/6 mouse at 50 mg/kg, po administered for 3 days and measured on day 3 by Western blot analysis. Format: functional, organism-based. A digest of the protocol: as §4
Data set [20] addresses T2, Estrogen receptor (Homo sapiens, UniProt P03372).
T2 sequence (P03372 whole entry): T1 sequence (whole entry)
The experiment in a line: Inhibition of ERalpha in human MCF7:WS8 cells assessed as increase in degradation of ERalpha incubated for 24 hrs by In-Cell Western assay. Format: cell-based. The essentials:
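MCF7:WS8 cells were estrogen-stripped for 2 days and plated at 2.5 × 10^4 per well. ERα was detected by in-cell western (H10 antibody), with signal normalized to CellTag 700.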

Data set [21] addresses T1, Estrogen receptor (Homo sapiens). The experiment in a line: Inhibition of ERalpha in human MCF7:WS8 cells assessed as increase in degradation of ERalpha incubated for 24 hrs by In-Cell Western assay relative to control. Format: cell-based. A digest of the protocol:
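MCF7:WS8 cells were estrogen-stripped for 2 days and plated at 2.5 × 10^4 per well. After 48 h they were treated for 24 h. ERα was detected by in-cell western (H10 antibody), with signal normalized to CellTag 700.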

Data set [22] concerns the target T2, Estrogen receptor. The experiment in a line: Antagonist activity at ERalpha in human MCF7:WS8 cells incubated for 18 hrs by dual luciferase reporter gene assay relative to control. Format: cell-based. A digest of the protocol:
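MCF7:WS8 cells were estrogen-deprived for 3 days (phenol red-free RPMI, stripped FBS), then plated and grown 24 h. They were co-transfected for 6 h with a 3×vitellogenin ERE-firefly luciferase plasmid and a pRL-TK Renilla plasmid. Compounds were given in competition with 1 nM E2 for 18 h, then dual luciferase was read.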
Background: In a reporter assay the amount or activity of a reporter protein is the signal.

A short description of data set [23]: Plasma concentration in C57BL/6 mouse at 100 mg/kg, po measured after 0.5 hrs by LC/MS-MS analysis. Format: ADME, organism-based. The essentials: (§5)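 PK screen in female C57BL/6 mice (N = 3 per time point). Dosed by gavage at 100 mg/kg in HPβD/PEG-400. Plasma and brain were taken from perfused mice at 30 and 120 min. Quantified by LC-MS/MS in MRM mode, with standard curves in each matrix and a common internal standard. Values are mean and s.d.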

Data set [24] in a line: Plasma concentration in C57BL/6 mouse at 100 mg/kg, po measured after 2 hrs by LC/MS-MS analysis. Format: ADME, organism-based. A digest of the protocol:
as §5

A short description of data set [25]: Drug concentration in C57BL/6 mouse brain at 100 mg/kg, po measured after 0.5 hrs by LC/MS-MS analysis. Format: ADME, organism-based. Particulars: read-out: Drug uptake. The essentials:
as §5

A short description of data set [26]: Drug concentration in C57BL/6 mouse brain at 100 mg/kg, po measured after 2 hrs by LC/MS-MS analysis. Format: ADME, organism-based. Particulars: read-out: Drug uptake. A digest of the protocol: as §5
A short description of data set [27]: cells. Particulars: Homo sapiens, MCF7:5C, 168 h, read-out: pIC50 (converted).
Data set [28] concerns Rattus norvegicus. The data set is described as follows: Induction of uterotrophic activity in Sprague-Dawley rat assessed as increase in uterine weight at 10 mg/kg, po administered for 3 days and measured after 24 hrs of last dosing by hematoxylin eosin staining based imaging analysis. Format: functional, organism-based. A digest of the protocol:
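Female Sprague-Dawley rats were dosed from day 19 of age once daily for 3 days: 10 mg/kg p.o. in 2% Tween 80/0.5% methylcellulose. EE2 (0.1 mg/kg p.o., peanut oil) was the positive control. Uteri were excised and weighed 24 h after the last dose; one half was fixed in 4% paraformaldehyde for H&E histology.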

The source made the active and inactive calls. No cut-off for these calls is given here.

As to `C[C@]12CC[C@@H]3c4ccc(O)cc4C[C@@H](CCCCCCCCC[S+]([O-])CCCC(F)(F)C(F)(F)F)[C@H]3[C@@H]1CC[C@@H]2O` (stereo not given in full) [FULVESTRANT], the Emax in data set [1] came to 48%; in data set [3] it was 66%. Further, in [2], the IC50 was 0.603 nM. For the same compound, the values for the concentration at 0.5 h in [4] and in data set [6] were 31.2 nM and 0.7 nM, respectively. In addition, the concentration at 2 h was found to be 301 nM in data set [5] and 47.4 nM in data set [7]. The result in data set [8] was inactive. For the same compound, the result in data set [9], in data set [10], in data set [11], in [12], in data set [13] and in data set [14] was Active. Moreover, the outcome in data set [15] was Active.

For the compound `O=C(c1ccc(OCCN2CCCCC2)cc1)c1c(-c2ccc(O)cc2)sc2cc(O)ccc12` [RALOXIFENE], in data set [16], the Emax entry is “inactive”. Further, in data set [2], the IC50 is 2.4 nM. Also, the Emax in data set [3] stood at 69%.

As for `Cc1cc(Cl)cc(C)c1C(=O)c1sc2cc(O)ccc2c1Oc1ccc(/C=C/C(=O)O)cc1`, the outcome in data set [17], in [18] and in data set [19] was Active.

On to `Cc1cc(F)cc(C)c1C(=O)c1sc2cc(O)ccc2c1Oc1ccc(OCCN2CC(CF)C2)cc1`, for which the values for the Emax in data set [1] and in [3] were 47% and 73%, respectively. The IC50 was 0.468 nM in data set [2], 1.41 nM in [20], 3.5 nM in data set [22] and 2.14 nM in data set [27]. Also, the Efficacy in data set [21] came to 85%. Moreover, the figures for the concentration at 0.5 h in [23] and in data set [25] were 786 nM and 750 nM, respectively. The values for the concentration at 2 h in [24] and in data set [26] were 659 nM and 588 nM, respectively. The outcome in data set [10], in data set [12] and in data set [13] was Active.

For the compound `Cc1c(-c2ccc(O)cc2)n(Cc2ccc(OCCN3CCCCCC3)cc2)c2ccc(O)cc12`, the outcome in [28] was inactive.

For the compound `Cc1ccccc1C(=O)c1sc2cc(O)ccc2c1Oc1ccc(OCCN2CCCCC2)cc1`, in [16], the Emax entry is “inactive”. Besides, in data set [2], the IC50 is 0.407 nM. The Emax in [3] was 68%.

For the compound `Cc1cc(F)cc(C)c1C(=O)c1sc2cc(O)ccc2c1Oc1ccc(OCCN2CC[C@@H](CF)C2)cc1`, the values for the Emax in data set [1] and in [3] were 34% and 66%, respectively. In addition, the IC50 in data set [2] was 0.631 nM; in data set [20] it was 5.89 nM; in data set [22] it was 12 nM; in [27], 1.07 nM. The Efficacy in [21] is 84%. The results for the concentration at 0.5 h in [23] and in [25] were 211 nM and 121 nM, respectively. In addition, the concentration at 2 h was determined as 163 nM in [24] and 276 nM in [26].

The record behind these values is ChEMBL document CHEMBL4354825, “Design and Synthesis of Basic Selective Estrogen Receptor Degraders for Endocrine Therapy Resistant Breast Cancer” (J Med Chem, 2019).
